Results from ChEMBL document CHEMBL1773040, “Briarane diterpenes diminish COX-2 expression in human colon adenocarcinoma cells” (2011).
Active and inactive are the calls of the source. The calls are words filed in the database; no cut-off is given here.

What was measured:
[1] = system: Caco-2; assay: Cytotoxicity against human Caco2 cells assessed as decrease in cell viability at 5 to 30 uM after 24 hrs by trypan blue exclusion assay; assay type: functional, cell-based
Summary of the method: (§1)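 Caco-2 cells kept in MEM with 10% heat-inactivated FBS, penicillin G and streptomycin at 37 C, 5% CO2. Compounds given from a 5 mg/mL DMSO stock; exponentially growing cells seeded in complete medium with compound for 24 h. Floating and adherent cells pooled, mixed with 0.4% trypan blue, and stained/unstained cells counted by hemacytometer. Each experiment run three times.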

[2] = system: Caco-2; assay: Decrease in PMA-induced COX-2 mRNA expression in human Caco2 cells at 5 to 15 uM after 24 hrs by PCR analysis; assay type: functional, cell-based
[3] = system: Caco-2; assay: Cytotoxicity against human Caco2 cells assessed as decrease in cell viability at 30 uM after 24 hrs by trypan blue exclusion assay; assay type: functional; summary of the method: as §1
[4] = system: RAW264.7; assay: Decrease in PMA-induced COX-2 mRNA expression in mouse RAW264.7 cells at 5 to 15 uM after 24 hrs by PCR analysis; assay type: functional, cell-based
Summary of the method: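 RAW 264.7 monolayers stimulated with PMA and co-incubated with compound (0–15 μM) for 24 h. Total RNA isolated; equal RNA amounts reverse-transcribed to cDNA. COX-2 fragments amplified by PCR: 94 C 3 min, then 35 cycles of 94 C 30 s, 56 C 1 min, 78 C 30 s. GAPDH served as reference.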

[5] = system: Caco-2; assay: Cytotoxicity against human Caco2 cells assessed as decrease in cell viability at 20 uM after 24 hrs by trypan blue exclusion assay; assay type: functional; summary of the method: as §1
[6] = system: Caco-2; assay: Decrease in PMA-induced COX-2 mRNA expression in human Caco2 cells at 10 to 15 uM after 24 hrs by PCR analysis; assay type: functional, cell-based
[7] = system: Caco-2; assay: Cytotoxicity against human Caco2 cells assessed as decrease in cell viability at 15 uM after 24 hrs by trypan blue exclusion assay; assay type: functional; summary of the method: as §1

| SMILES | Activity [1] | Activity [2] | Activity [3] [%] | Activity [4] | Activity [5] [%] | Activity [6] | Activity [7] [%] |
| --- | --- | --- | --- | --- | --- | --- | --- |
| CC(=O)O[C@@H]1C[C@H](O)[C@@]2(C)C=C[C@@H](OC(C)=O)[C@@](C)(O)[C@@H]2[C@H](OC(C)=O)[C@]23O[C@@]2(C)C(=O)O[C@H]3/C=C\1C [BRIALALEPOLIDE A] | Dose-dependent effect | inactive | 50 | inactive | – | – | – |
| CCCCCC(=O)O[C@@H]1C[C@H](O)[C@@]2(C)C=C[C@@H](OC(C)=O)[C@@](C)(O)[C@@H]2[C@H](OC(C)=O)[C@]23O[C@@]2(C)C(=O)O[C@H]3/C=C\1C [BRIALALEPOLIDE B] | Dose-dependent effect | – | – | Active | 50 | Active | – |
| CCCCCCCC(=O)O[C@@H]1C[C@H](O)[C@@]2(C)C=C[C@@H](OC(C)=O)[C@@](C)(O)[C@@H]2[C@H](OC(C)=O)[C@]23O[C@@]2(C)C(=O)O[C@H]3/C=C\1C [BRIALALEPOLIDE C] | Dose-dependent effect | – | 75 | Active | – | Active | 50 |
